Test results reported in ChEMBL document CHEMBL2010692, “Inhibitory effect of novel S,N-bisphosphonates on some carcinoma cell lines, osteoarthritis, and chronic inflammation” (Eur J Med Chem, 2012).

Legend:
Mus musculus [1] = test: Antiinflammatory activity in methylated bovine serum albumin sensitized delayed-type hypersensitivity granuloma mouse model assessed as reduction of granuloma wet weight at 60 mg/kg, sc qd for 9 days; format: functional; details: 216 h, route subcutaneous
How it was run: (§1)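 Groups of 10 female mice (25 g) were sensitized sc over the inguinal lymph node with mBSA emulsion in saline, Freund's incomplete adjuvant and dextran. Three weeks later, two 6-mm hydroxyapatite discs soaked in mBSA (30 mg/mL saline) were implanted sc in the dorsum. Compounds at pH 7.4 were given sc into the scruff at 0.1 mL/10 g, daily from implantation to day 9. Granuloma wet and dry weights were recorded as % inhibition.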

Mus musculus [2] = test: Antiinflammatory activity in methylated bovine serum albumin sensitized delayed-type hypersensitivity granuloma mouse model assessed as reduction of granuloma dry weight at 25 mg/kg, sc qd for 9 days; format: functional; details: 216 h, route subcutaneous; how it was run: as §1
Mus musculus [3] = test: Antiinflammatory activity in methylated bovine serum albumin sensitized delayed-type hypersensitivity granuloma mouse model assessed as reduction of granuloma dry weight at 60 mg/kg, sc qd for 9 days; format: functional; details: 216 h, route subcutaneous; how it was run: as §1
Rattus norvegicus [4] = test: Antiarthritic activity in complete Freund's adjuvant-induced rat arthritis model assessed as reduction of paw volume in non-injected paw at 30 mg/kg, sc qd for 28 days; format: functional; details: 672 h, route subcutaneous
How it was run: (§2)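 Rat adjuvant-induced polyarthritis. Compounds were dissolved or suspended in sterile saline, sonicated as needed, brought to pH 7.0 with NaOH, and kept as frozen aliquots, fresh each dosing day. Dosing was sc once daily for 28 days, by body weight. The arthritic control group got vehicle sc. Injected and noninjected hindpaw volumes were measured on day 28 by mercury displacement plethysmography and expressed as % inhibition.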

Rattus norvegicus [5] = test: Antiarthritic activity in complete Freund's adjuvant-induced rat arthritis model assessed as reduction of paw volume in injected paw at 10 mg/kg, sc qd for 28 days; format: functional; details: 672 h, route subcutaneous; how it was run: as §2
Rattus norvegicus [6] = test: Antiarthritic activity in complete Freund's adjuvant-induced rat arthritis model assessed as reduction of paw volume in injected paw at 20 mg/kg, sc qd for 28 days; format: functional; details: 672 h, route subcutaneous; how it was run: as §2
Rattus norvegicus [7] = test: Antiarthritic activity in complete Freund's adjuvant-induced rat arthritis model assessed as reduction of paw volume in injected paw at 50 mg/kg, sc qd for 28 days; format: functional; details: 672 h, route subcutaneous; how it was run: as §2
Mus musculus [8] = test: Antiinflammatory activity in methylated bovine serum albumin sensitized delayed-type hypersensitivity granuloma mouse model assessed as reduction of granuloma dry weight at 100 mg/kg, sc qd for 9 days; format: functional; details: 216 h, route subcutaneous; how it was run: as §1
Rattus norvegicus [9] = test: Antiarthritic activity in complete Freund's adjuvant-induced rat arthritis model assessed as reduction of paw volume in non-injected paw at 20 mg/kg, sc qd for 28 days; format: functional; details: 672 h, route subcutaneous; how it was run: as §2
Rattus norvegicus [10] = test: Antiarthritic activity in complete Freund's adjuvant-induced rat arthritis model assessed as reduction of paw volume in non-injected paw at 10 mg/kg, sc qd for 28 days; format: functional; details: 672 h, route subcutaneous; how it was run: as §2
Rattus norvegicus [11] = test: Antiarthritic activity in complete Freund's adjuvant-induced rat arthritis model assessed as reduction of paw volume in non-injected paw at 50 mg/kg, sc qd for 28 days; format: functional; details: 672 h, route subcutaneous; how it was run: as §2
Rattus norvegicus [12] = test: Antiarthritic activity in complete Freund's adjuvant-induced rat arthritis model assessed as reduction of paw volume in injected paw at 30 mg/kg, sc qd for 28 days; format: functional; details: 672 h, route subcutaneous; how it was run: as §2
Mus musculus [13] = test: Antiinflammatory activity in methylated bovine serum albumin sensitized delayed-type hypersensitivity granuloma mouse model assessed as reduction of granuloma wet weight at 25 mg/kg, sc qd for 9 days; format: functional; details: 216 h, route subcutaneous; how it was run: as §1
Mus musculus [14] = test: Antiinflammatory activity in methylated bovine serum albumin sensitized delayed-type hypersensitivity granuloma mouse model assessed as reduction of granuloma wet weight at 100 mg/kg, sc qd for 9 days; format: functional; details: 216 h, route subcutaneous; how it was run: as §1
Mus musculus [15] = test: Antiinflammatory activity in methylated bovine serum albumin sensitized delayed-type hypersensitivity granuloma mouse model assessed as reduction of granuloma wet weight at 50 mg/kg, sc qd for 9 days; format: functional; details: 216 h, route subcutaneous; how it was run: as §1
Mus musculus [16] = test: Antiinflammatory activity in methylated bovine serum albumin sensitized delayed-type hypersensitivity granuloma mouse model assessed as reduction of granuloma dry weight at 50 mg/kg, sc qd for 9 days; format: functional; details: 216 h, route subcutaneous; how it was run: as §1
Rattus norvegicus [17] = test: Antiarthritic activity in complete Freund's adjuvant-induced rat arthritis model assessed as reduction of paw volume in injected paw at 100 mg/kg, sc qd for 28 days; format: functional; details: 672 h, route subcutaneous; how it was run: as §2
Rattus norvegicus [18] = test: Antiarthritic activity in complete Freund's adjuvant-induced rat arthritis model assessed as reduction of paw volume in non-injected paw at 100 mg/kg, sc qd for 28 days; format: functional; details: 672 h, route subcutaneous; how it was run: as §2
Mus musculus [19] = test: Toxicity in albino mouse assessed as toxic symptoms at 500 to 1000 mg/kg, ip after 24 hrs; details: in vivo
Mus musculus [20] = test: Toxicity in albino mouse assessed as mortality at 500 to 1000 mg/kg, […] after 24 hrs; format: organism-based; parameters: dose 500-1000 mg/kg; details: in vivo
How it was run: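 Albino mice (20-25 g) were split into 6 groups of 8. Compounds were given at 500, 750 and 1000 mg/kg; controls received buffer only. Toxic symptoms, mortality and postmortem findings were recorded 24 h after administration. LD50 was calculated by the Dm − Σ(z×d)/n formula.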

HCT-116 = test: Cytotoxicity against human HCT116 cells after 48 hrs by SRB assay; format: functional, cell-based; details: HCT-116, 48 h
How it was run: (§3)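 Cells were seeded at 10^4 per well and allowed to attach for 24 h. They were then exposed to four compound concentrations (5, 12.5, 25, 50), each in triplicate wells, for 48 h at 37 °C in 5% CO2. Cells were fixed and stained with sulforhodamine B, washed with acetic acid, and bound dye was recovered in Tris-EDTA pH 7.4 and read on a plate reader. IC50 was taken from survival curves using the triplicate means.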

HepG2 = test: Cytotoxicity against human HepG2 cells after 48 hrs by SRB assay; format: functional, cell-based; details: HepG2, 48 h; how it was run: as §3
MCF7 = test: Cytotoxicity against human MCF7 cells after 48 hrs by SRB assay; format: functional, cell-based; details: MCF7, 48 h; how it was run: as §3
HeLa = test: Cytotoxicity against human HeLa cells after 48 hrs by SRB assay; format: functional, cell-based; how it was run: as §3

Structure (SMILES)	inhibition in vivo at 60 mg/kg (Mus musculus [1])	inhibition in vivo at 25 mg/kg (Mus musculus [2])	inhibition in vivo at 60 mg/kg (Mus musculus [3])	inhibition in vivo at 30 mg/kg (Rattus norvegicus [4])	inhibition in vivo at 10 mg/kg (Rattus norvegicus [5])	inhibition in vivo at 20 mg/kg (Rattus norvegicus [6])	inhibition in vivo at 50 mg/kg (Rattus norvegicus [7])	inhibition in vivo at 100 mg/kg (Mus musculus [8])	inhibition in vivo at 20 mg/kg (Rattus norvegicus [9])	inhibition in vivo at 10 mg/kg (Rattus norvegicus [10])	inhibition in vivo at 50 mg/kg (Rattus norvegicus [11])	inhibition in vivo at 30 mg/kg (Rattus norvegicus [12])	inhibition in vivo at 25 mg/kg (Mus musculus [13])	inhibition in vivo at 100 mg/kg (Mus musculus [14])	further results
CCOP1(=O)Nc2ccccc2C(S)=C1P(=O)(OCC)OCC (centres undefined)	44%	38%	42%	68%	< 5%	10%	25%	50%	56%	66%	75%	14%	33%	51%	
CCN(CC)c1ccc(C2=NC(P(=O)(O)O)(P(=O)(O)O)C(=S)c3ccccc32)cc1							< 5%	30%			10%			23%	inhibition in vivo at 50 mg/kg (Mus musculus [15]): 16%; inhibition in vivo at 50 mg/kg (Mus musculus [16]): 26%; inhibition in vivo at 100 mg/kg (Rattus norvegicus [17]): 18%; inhibition in vivo at 100 mg/kg (Rattus norvegicus [18]): 24%
CCOP(=O)(OCC)C1(P(=O)(OCC)OCC)C(=S)c2ccccc2N=C1C	30%	24%	37%	72%	< 5%	23%	20%	44%	61%	38%	66%	18%	20%	40%	
O=P(O)(O)C1(P(=O)(O)O)C(=S)c2ccccc2N=C1C1CCCCC1							< 5%	36%			8%			24%	inhibition in vivo at 50 mg/kg (Mus musculus [15]): 19%; inhibition in vivo at 50 mg/kg (Mus musculus [16]): 28%; inhibition in vivo at 100 mg/kg (Rattus norvegicus [17]): 16%; inhibition in vivo at 100 mg/kg (Rattus norvegicus [18]): 14%
CCOP(=O)(OCC)C1(P(=O)(OCC)OCC)N=C(c2ccc(N(CC)CC)cc2)c2ccccc2C1=S	31%	32%	40%	52%	< 5%	20%	24%	44%	56%	44%	65%	16%	22%	34%	Activity (Mus musculus [19]): Non-toxic; Activity (Mus musculus [20]): Non-toxic
COc1cccc2c1C(=O)c1c(O)c3c(c(O)c1C2=O)C[C@@](O)(C(=O)CO)C[C@@H]3O[C@H]1C[C@H](N)[C@H](O)[C@H](C)O1 [DOXORUBICIN]															IC50 (HCT-116): 6.86 µM; IC50 (HepG2): 5.7 µM
CC1=Nc2ccc(Br)cc2C(=S)C1(P(=O)(O)O)P(=O)(O)O							< 5%	25%			12%			13%	inhibition in vivo at 50 mg/kg (Mus musculus [15]): < 10%; inhibition in vivo at 50 mg/kg (Mus musculus [16]): 18%; inhibition in vivo at 100 mg/kg (Rattus norvegicus [17]): 21%; inhibition in vivo at 100 mg/kg (Rattus norvegicus [18]): 18%
CCOP(=O)(OCC)C1=C(S)c2ccccc2N(C)P1(=O)OCC (centres undefined)	48%	50%	53%	73%	18%	27%	37%	55%	60%	66%	76%	35%	33%	50%	Activity (Mus musculus [19]): Non-toxic; Activity (Mus musculus [20]): Non-toxic
CCOP(=O)(OCC)C1(P(=O)(OCC)OCC)C(=S)c2ccccc2N1C	45%	36%	45%	70%	15%	23%	30%	48%	55%	45%	68%	32%	33%	38%	IC50 (MCF7): 16.5 µM; IC50 (HCT-116): 8.27 µM; IC50 (HeLa): 15.2 µM; IC50 (HepG2): 14.7 µM; Activity (Mus musculus [19]): Non-toxic; Activity (Mus musculus [20]): Non-toxic
CCOP(=O)(OCC)C1(P(=O)(OCC)OCC)Nc2ccccc2C1=S	31%	30%	42%	58%	5%	7%	15%	46%	60%	48%	64%	11%	24%	44%	
O=P(O)(O)C(Cl)(Cl)P(=O)(O)O [CLODRONIC ACID]	40%	33%	44%	62%	23%	28%	35%	48%	70%	56%	68%	34%	30%	44%	
CN1c2ccccc2C(=S)C1(P(=O)(O)O)P(=O)(O)O							< 5%	32%			18%			25%	inhibition in vivo at 50 mg/kg (Mus musculus [15]): 15%; inhibition in vivo at 50 mg/kg (Mus musculus [16]): 16%; inhibition in vivo at 100 mg/kg (Rattus norvegicus [17]): 13%; inhibition in vivo at 100 mg/kg (Rattus norvegicus [18]): 27%
CCOP(=O)(OCC)C1(P(=O)(OCC)OCC)C(=S)c2ccccc2N=C1c1ccccc1	35%	22%	32%	68%	< 5%	12%	28%	48%	60%	40%	70%	30%	13%	43%	IC50 (MCF7): 15.6 µM; IC50 (HCT-116): 22.8 µM; IC50 (HeLa): 27.1 µM; IC50 (HepG2): 20.4 µM
CCOP(=O)(OCC)C1(P(=O)(OCC)OCC)N=C(c2ccc(C)cc2)c2ccccc2C1=S															IC50 (MCF7): 30.4 µM; IC50 (HCT-116): 18.3 µM; IC50 (HeLa): 26.7 µM; IC50 (HepG2): 25.2 µM
